According to ChEMBL document CHEMBL4513216, “Probing the Open Global Health Chemical Diversity Library for Multistage-Active Starting Points for Next-Generation Antimalarials” (ACS Infect Dis, 2020):

Experiment: Toxicity liver stage against HepG2, at 10uM
Assay type: cell-based
Set-up: test concentration 10 uM, cell line HepG2-A16-CD81EGFP
Conditions: human, HepG2-A16-CD81EGFP cells; read-out: INHIBITION
Summary of the method: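 Uninfected HepG2-A16-CD81EGFP cells, 3 × 10^3 per well, 1536-well, plated on prespotted compound at 10 μM final, parasite-free screening media added to match infected plates; puromycin 10 μM positive, DMSO 0.5% negative; run in parallel with 48 h PbLuc assay at 37 °C, 5% CO2; viability by CellTiter-Glo luminescence, normalized to controls.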

| SMILES | cytotoxicity at 10 µM |
| --- | --- |
| CN1C(=O)CO[C@H](c2ccc(NC(=O)Nc3ccccc3)cc2)[C@H]1CO | -1.63% |
| CCC(=O)Nc1ccccc1Sc1nc(Br)nn1C | 3.28% |
| COc1ccccc1CN1CC(O)CN(C(=O)OCC(C)C)CC1=O (stereo not given) | -6.19% |
| COc1ccc(S(=O)(=O)NCCC(O)c2ccccc2)c(C)c1 (stereo not given) | 0.174% |
| O=C(NC1CC1)[C@@H]1CCO[C@@H]2CCN(C3CCCC3)C[C@H]21 | 13.3% |
| CC(=O)N1CCCC2(CN(Cc3ccccc3C(F)(F)F)CCO2)C1 (stereo not given) | 7.28% |
| CCOCC1CN(C(=O)c2ccco2)Cc2nn(C)cc21 (stereo not given) | 3.86% |
| COc1ccc(-c2c(C)nn3c(=N)c(C#N)n[nH]c23)cc1 | -8.26% |
| O=C1CSC(c2cccs2)c2cnn(C3CCCC3)c2N1 (stereo not given) | 5.99% |
| CS(=O)(=O)N1CC[C@]2(C[C@@H](OCC3CCC3)CO2)C1 | -6.66% |
| Cn1cc(-c2ncnc3c2CCN(C(=O)N2CCOCC2)CC3)cn1 | -11.3% |
| CC(C)N(C)C(=O)C1=NOC2(CCN(C(=O)c3ccncc3)C2)C1 (stereo not given) | -0.237% |
| Cc1nc(N2CCOCC2)nc2c1CCN(C(=O)NC1CCCC1)CC2 | 3.41% |
| COCCCNc1cc(C)nn2cnnc12 | 6% |
| O=C(c1ccc(-c2ccc(O)nc2)s1)N1CCSCC1 | 3.96% |
| CN([C@@H]1CC[C@@H](N2CCOCC2)[C@@H]1O)S(=O)(=O)c1ccccc1 | 2.77% |
| CN1CCN(C(=O)CCn2ncc3ccccc32)CC(C(N)=O)C1 (stereo not given) | 4.33% |
| Cc1cc2c(=O)n(CC(=O)N3CCn4cccc4C3C(C)C)cnc2s1 (stereo not given) | 3.77% |
| CNC(=O)C1CN(C(C)C)CCN1c1nc(C)cc(C)n1 (stereo not given) | -10.4% |
| Cc1cc(C)nc(N2CCOC(c3cc(CCO)[nH]n3)C2)n1 (stereo not given) | 1.89% |
| c1ccc(CN2CCCC[C@H]3CN(c4ncccn4)C[C@H]32)cc1 | -3.81% |
| CCc1ccccc1C(=O)NS(=O)(=O)CCCC#N | -5.83% |
| O=C(Nc1cn[nH]c1)N1CCCCCC1c1ccncc1 (stereo not given) | -3.4% |
| CCOC(=O)CCCc1ccc2c(c1)CC(=O)N2 | 1.23% |
| CCC(O)CN(Cc1cccc(C(=O)N(C)C)c1)c1ccccc1 (stereo not given) | 0.503% |
| O=C(Nc1ccc(-c2csnn2)cc1)N1CCN2CCCCC2C1 (stereo not given) | -7.23% |
| Cc1nn(C)c(C)c1OCC(=O)N1CCCc2c(F)ccc(F)c21 | 2.27% |
| O=S(=O)(NCc1ccnc(-n2ccnc2)c1)c1cncc(F)c1 | 1.28% |

| SMILES | cytotoxicity at 10 µM |
| --- | --- |
| CCc1c(C(=O)N2CC(C)OC(C)(C)C2)cnn1-c1ccccn1 (stereo not given) | -2.51% |
| Cc1nnc2n1CCN(c1nc3ccccc3o1)C2 | 3.51% |
| CN(Cc1ccc(Cl)s1)C(=O)NCCC(=O)N1CCCCCC1 | -0.691% |
| CCS(=O)(=O)Cc1csc(-c2ccc(S(C)(=O)=O)cc2)n1 | 8.8% |
| Cc1nnc(CSc2ccc(C(F)(F)F)cn2)o1 | -6.51% |
| Cn1cc(C(=O)N2CCCC2CCc2ccccc2)cn1 (stereo not given) | 9.84% |
| CCc1noc(C)c1C(=O)NCc1cc[nH]n1 | 3.44% |
| CCCc1cc(C(=O)NCCCC(=O)N2Cc3ccccc3C2)[nH]n1 | 8.81% |
| CCc1cc(CNC(=O)N(C2CC2)C(C)c2ccco2)on1 (stereo not given) | -0.335% |
| COC(=O)CNC(=O)c1scnc1C | 7.71% |
| CCNS(=O)(=O)C1CCN(C(=O)c2ccc(CC)o2)C1 (stereo not given) | 5.45% |
| O=C(CCSc1ccccc1)NCCn1nc2ccccn2c1=O | -6.09% |
| Cc1nc(C)n(CC2CCCCN2CCCS(C)(=O)=O)n1 (stereo not given) | 5.02% |
| CCC(O)CN1CCN(C(=O)CN(C)c2ccc(Cl)cn2)CC1 (stereo not given) | 0.684% |
| Cc1ccc(CS(=O)(=O)CC(=O)NCc2ccccc2F)cc1 | 0.515% |
| O=C1OCCN1CCS(=O)(=O)c1cccc(Cl)c1 | -0.82% |
| CCOc1cccc(COC(=O)c2cscn2)n1 | -0.262% |
| COc1ccccc1CNC1(CCO)CCOCC1 | 20.5% |
| Cc1ncc(CN(C)Cn2nc(-c3ccccc3)oc2=O)s1 | -2.81% |
| Cc1ccc(CC(=O)Nc2ccc(CS(C)(=O)=O)c(F)c2)cc1 | -2.77% |
| Cc1nnc(CN(Cc2ccccc2C(F)(F)F)C2CC2)o1 | 8.32% |
| CN(C)CCN(Cc1cccc(F)c1)C(=O)c1ccc2nccn2c1 | -0.0817% |
| O=S(=O)(NCc1ccc(S(=O)(=O)N2CCCC2)s1)c1cc(Cl)ccc1Cl | -43.4% |
| NC(=O)NC(CC(=O)N1CCc2sccc2C1)c1ccccc1F (stereo not given) | 3.5% |
| Cn1ncc2c1CCCC2NCc1cccnc1 (stereo not given) | 0.999% |
| O=C(CC1=CCCCC1)NCCc1csc(N2CCCC2)n1 | -7.63% |
| COC(=O)[C@H](C)NC(=O)c1cc(-c2cccc(Cl)c2)no1 | -7.25% |
